# Experiments:
# [1] = molecular target: Serine/threonine-protein kinase 32C (Homo sapiens) (UniProt Q86UX6); test: Inhibition of human recombinant YANK3 at 40 nM in presence of ATP by radiometric assay relative to control
# [2] = molecular target: Tyrosine-protein kinase Lyn (Homo sapiens) (UniProt P07948); test: Inhibition of human recombinant LYN at 500 nM in presence of ATP by radiometric assay relative to control
# [3] = molecular target: Vascular endothelial growth factor receptor 3 (Homo sapiens) (UniProt P35916); test: Inhibition of human recombinant FLT4 at 500 nM related to control ULK1
# [4] = molecular target: Calcium/calmodulin-dependent protein kinase type 1D (Homo sapiens) (UniProt Q8IU85); test: Inhibition of human recombinant CaMK1d at 500 nM related to control ULK1
# [5] = molecular target: Cyclin-dependent kinase 9 (Homo sapiens) (UniProt P50750); test: Inhibition of human recombinant CDK9 at 500 nM related to control ULK1
# [6] = molecular target: T1, Serine/threonine-protein kinase BRSK2 (Homo sapiens) (UniProt Q8IWQ3); test: Inhibition of human recombinant BRSK2 at 500 nM related to control ULK1
# T1 sequence (whole entry): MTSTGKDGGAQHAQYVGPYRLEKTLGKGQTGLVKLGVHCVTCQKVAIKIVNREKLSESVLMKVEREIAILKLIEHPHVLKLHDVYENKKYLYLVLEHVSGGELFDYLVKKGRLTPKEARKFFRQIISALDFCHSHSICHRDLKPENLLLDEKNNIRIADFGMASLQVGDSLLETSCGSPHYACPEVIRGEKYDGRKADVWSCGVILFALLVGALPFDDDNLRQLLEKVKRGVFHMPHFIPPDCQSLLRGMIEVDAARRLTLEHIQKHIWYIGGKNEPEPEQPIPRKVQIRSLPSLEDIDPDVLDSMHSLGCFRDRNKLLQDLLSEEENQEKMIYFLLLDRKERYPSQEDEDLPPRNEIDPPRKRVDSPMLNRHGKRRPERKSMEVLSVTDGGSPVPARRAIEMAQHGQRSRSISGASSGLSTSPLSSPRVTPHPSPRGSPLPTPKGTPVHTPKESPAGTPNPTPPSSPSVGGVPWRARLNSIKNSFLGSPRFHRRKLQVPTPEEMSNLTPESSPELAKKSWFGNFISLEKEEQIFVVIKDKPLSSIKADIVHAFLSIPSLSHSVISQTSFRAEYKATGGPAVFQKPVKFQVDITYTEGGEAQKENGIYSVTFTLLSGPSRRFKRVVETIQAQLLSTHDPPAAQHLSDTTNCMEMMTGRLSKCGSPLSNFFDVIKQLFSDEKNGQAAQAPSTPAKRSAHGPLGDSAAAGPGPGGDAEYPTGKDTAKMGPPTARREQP
# [7] = molecular target: SRSF protein kinase 1 (Homo sapiens) (UniProt Q96SB4); test: Inhibition of human recombinant SRPK1 at 500 nM related to control ULK1
# [8] = molecular target: High affinity nerve growth factor receptor (Homo sapiens) (UniProt P04629); test: Inhibition of human recombinant TRKA at 15 nM related to control ULK1
# [9] = molecular target: Serine/threonine-protein kinase pim-1 (Homo sapiens) (UniProt P11309); test: Inhibition of human recombinant PIM1 at 15 nM related to control ULK1
# [10] = molecular target: T2, Serine/threonine-protein kinase ULK2 (Homo sapiens) (UniProt Q8IYT8); test: Inhibition of human recombinant ULK2 at 15 nM related to control ULK1
# T2 sequence (whole entry): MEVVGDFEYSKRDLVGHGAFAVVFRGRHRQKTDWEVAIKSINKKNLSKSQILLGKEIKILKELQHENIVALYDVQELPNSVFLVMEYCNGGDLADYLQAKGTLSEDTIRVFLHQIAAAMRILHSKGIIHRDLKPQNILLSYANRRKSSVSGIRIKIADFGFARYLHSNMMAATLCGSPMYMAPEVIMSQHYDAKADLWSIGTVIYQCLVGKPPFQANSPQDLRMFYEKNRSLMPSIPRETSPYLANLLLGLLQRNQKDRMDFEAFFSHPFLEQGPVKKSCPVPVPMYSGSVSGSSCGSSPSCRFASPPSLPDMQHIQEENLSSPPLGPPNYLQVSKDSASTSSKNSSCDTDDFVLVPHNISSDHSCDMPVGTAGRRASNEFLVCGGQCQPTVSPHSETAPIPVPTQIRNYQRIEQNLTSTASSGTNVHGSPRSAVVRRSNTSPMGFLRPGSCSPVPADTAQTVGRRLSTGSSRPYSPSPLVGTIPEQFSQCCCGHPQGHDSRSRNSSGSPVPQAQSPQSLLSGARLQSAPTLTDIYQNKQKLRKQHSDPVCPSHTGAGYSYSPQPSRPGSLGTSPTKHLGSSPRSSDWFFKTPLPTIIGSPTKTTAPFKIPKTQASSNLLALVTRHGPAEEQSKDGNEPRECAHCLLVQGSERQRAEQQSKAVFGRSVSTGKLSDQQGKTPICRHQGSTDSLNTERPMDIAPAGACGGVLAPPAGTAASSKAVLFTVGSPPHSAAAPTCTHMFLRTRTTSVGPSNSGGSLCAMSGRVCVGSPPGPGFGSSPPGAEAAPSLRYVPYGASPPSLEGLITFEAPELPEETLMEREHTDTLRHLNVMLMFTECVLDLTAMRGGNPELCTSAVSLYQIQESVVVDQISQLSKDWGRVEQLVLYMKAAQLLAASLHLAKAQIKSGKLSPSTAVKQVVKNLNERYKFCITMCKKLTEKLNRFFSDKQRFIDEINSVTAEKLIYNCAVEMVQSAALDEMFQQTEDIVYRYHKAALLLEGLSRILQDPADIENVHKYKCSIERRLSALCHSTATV
# [11] = molecular target: Tyrosine-protein kinase receptor UFO (Homo sapiens) (UniProt P30530); test: Inhibition of human recombinant AXL at 15 nM in presence of ATP by radiometric assay relative to control
# In short: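 Panel of 327 recombinant human kinases, each assayed in vitro by radiometric activity assay in duplicate at a single inhibitor concentration per compound, chosen with reference to its ULK1 inhibition. Activity remaining was expressed as percent of vehicle control, and percent inhibition was calculated as 100 minus percent activity remaining.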
# Chain of SRSF protein kinase 1 (Homo sapiens) (Q96SB4 whole entry): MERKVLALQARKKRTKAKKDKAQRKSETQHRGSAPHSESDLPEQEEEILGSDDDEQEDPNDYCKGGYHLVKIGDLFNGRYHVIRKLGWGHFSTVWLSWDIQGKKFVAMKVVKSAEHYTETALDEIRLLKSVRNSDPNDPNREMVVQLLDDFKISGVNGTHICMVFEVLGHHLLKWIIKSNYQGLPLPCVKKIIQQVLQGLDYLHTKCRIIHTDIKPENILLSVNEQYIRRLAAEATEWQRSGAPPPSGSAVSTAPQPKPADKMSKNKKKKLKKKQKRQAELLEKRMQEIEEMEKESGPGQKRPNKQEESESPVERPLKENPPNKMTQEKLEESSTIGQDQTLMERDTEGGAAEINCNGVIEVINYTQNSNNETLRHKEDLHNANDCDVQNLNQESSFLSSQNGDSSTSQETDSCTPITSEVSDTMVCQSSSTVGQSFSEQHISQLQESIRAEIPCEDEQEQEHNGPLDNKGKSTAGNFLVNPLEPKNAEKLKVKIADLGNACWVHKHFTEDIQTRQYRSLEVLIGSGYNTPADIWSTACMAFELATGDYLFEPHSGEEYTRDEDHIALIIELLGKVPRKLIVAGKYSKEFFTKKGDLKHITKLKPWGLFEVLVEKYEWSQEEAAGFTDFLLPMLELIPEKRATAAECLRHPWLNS
# Chain of High affinity nerve growth factor receptor (Homo sapiens) (P04629 33-796 limits assumed): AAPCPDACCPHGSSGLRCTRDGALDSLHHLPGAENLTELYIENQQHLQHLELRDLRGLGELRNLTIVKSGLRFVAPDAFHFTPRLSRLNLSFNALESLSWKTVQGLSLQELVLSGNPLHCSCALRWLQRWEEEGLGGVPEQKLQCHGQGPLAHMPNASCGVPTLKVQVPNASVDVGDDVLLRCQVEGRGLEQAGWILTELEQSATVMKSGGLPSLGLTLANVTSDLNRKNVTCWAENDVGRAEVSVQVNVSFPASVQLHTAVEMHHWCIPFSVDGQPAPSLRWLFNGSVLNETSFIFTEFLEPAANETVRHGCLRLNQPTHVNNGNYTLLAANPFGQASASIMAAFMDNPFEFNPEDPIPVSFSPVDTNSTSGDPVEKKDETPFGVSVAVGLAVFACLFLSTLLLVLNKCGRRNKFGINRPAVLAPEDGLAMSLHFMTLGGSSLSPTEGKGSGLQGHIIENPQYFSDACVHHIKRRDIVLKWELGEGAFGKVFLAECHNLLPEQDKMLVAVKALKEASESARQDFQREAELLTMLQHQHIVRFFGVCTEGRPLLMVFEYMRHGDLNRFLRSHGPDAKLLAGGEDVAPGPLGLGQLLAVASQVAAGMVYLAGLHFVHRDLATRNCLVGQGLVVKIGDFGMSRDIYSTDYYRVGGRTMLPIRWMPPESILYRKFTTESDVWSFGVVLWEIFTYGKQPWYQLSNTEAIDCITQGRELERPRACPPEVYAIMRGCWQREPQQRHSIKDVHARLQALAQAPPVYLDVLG
# Chain of Tyrosine-protein kinase Lyn (Homo sapiens) (P07948 2-512 limits assumed): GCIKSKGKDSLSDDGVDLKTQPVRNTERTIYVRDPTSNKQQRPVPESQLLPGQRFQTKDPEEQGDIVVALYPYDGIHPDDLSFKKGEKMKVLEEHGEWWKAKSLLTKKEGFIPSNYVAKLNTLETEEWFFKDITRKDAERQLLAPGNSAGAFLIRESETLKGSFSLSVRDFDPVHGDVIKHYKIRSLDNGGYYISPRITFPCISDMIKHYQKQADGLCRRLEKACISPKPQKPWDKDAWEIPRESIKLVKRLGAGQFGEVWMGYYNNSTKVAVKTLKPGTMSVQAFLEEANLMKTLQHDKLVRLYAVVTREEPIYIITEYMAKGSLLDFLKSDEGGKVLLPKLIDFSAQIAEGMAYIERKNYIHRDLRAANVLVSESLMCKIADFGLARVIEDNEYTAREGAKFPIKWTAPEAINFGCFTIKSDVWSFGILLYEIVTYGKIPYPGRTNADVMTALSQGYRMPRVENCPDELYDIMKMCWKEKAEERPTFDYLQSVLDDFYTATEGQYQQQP
# Chain of Vascular endothelial growth factor receptor 3 (Homo sapiens) (P35916 whole entry): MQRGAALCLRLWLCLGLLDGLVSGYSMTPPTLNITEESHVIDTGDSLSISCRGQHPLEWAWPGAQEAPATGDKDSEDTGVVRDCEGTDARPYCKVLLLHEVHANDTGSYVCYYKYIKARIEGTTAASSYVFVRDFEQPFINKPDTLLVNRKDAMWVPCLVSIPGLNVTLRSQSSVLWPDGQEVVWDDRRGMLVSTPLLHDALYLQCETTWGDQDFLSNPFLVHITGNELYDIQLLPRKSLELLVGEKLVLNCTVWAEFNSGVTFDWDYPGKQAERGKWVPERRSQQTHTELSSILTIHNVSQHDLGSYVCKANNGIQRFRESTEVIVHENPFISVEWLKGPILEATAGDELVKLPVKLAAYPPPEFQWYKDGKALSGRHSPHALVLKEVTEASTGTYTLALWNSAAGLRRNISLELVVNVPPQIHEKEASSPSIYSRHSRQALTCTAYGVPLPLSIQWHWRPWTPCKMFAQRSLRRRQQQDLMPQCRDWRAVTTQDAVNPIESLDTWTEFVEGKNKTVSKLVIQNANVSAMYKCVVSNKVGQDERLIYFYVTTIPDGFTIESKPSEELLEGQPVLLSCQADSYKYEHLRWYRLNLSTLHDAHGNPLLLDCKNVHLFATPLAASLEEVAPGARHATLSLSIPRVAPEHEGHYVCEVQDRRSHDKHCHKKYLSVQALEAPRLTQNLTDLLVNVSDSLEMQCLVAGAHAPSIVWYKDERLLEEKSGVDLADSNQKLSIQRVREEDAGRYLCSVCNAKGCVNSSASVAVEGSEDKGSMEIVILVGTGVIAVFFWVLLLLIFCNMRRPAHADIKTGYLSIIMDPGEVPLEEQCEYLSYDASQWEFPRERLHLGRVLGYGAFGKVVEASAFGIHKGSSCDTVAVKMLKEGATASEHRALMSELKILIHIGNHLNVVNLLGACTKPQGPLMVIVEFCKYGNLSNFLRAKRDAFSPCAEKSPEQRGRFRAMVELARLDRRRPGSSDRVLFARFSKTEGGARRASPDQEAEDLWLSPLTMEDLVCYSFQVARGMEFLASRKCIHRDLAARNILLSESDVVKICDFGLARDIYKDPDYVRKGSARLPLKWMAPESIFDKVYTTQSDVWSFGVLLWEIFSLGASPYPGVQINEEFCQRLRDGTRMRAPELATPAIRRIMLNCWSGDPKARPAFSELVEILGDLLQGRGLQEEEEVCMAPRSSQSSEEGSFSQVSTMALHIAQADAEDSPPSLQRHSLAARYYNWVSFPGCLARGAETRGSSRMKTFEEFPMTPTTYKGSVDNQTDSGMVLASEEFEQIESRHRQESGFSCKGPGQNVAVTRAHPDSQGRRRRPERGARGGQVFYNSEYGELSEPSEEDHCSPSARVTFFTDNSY
# Chain of Calcium/calmodulin-dependent protein kinase type 1D (Homo sapiens) (Q8IU85 whole entry, looked up): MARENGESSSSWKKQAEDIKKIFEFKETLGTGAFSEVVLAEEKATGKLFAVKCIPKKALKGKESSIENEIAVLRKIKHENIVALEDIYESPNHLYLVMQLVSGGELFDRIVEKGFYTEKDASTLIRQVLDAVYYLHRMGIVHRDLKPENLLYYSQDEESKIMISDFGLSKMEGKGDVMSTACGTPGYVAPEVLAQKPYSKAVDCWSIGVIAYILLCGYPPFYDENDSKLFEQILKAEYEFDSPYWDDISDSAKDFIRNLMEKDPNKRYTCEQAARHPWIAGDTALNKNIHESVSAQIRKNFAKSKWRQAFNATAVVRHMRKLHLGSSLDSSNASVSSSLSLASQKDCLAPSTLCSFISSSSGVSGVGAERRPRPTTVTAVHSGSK
# Chain of Serine/threonine-protein kinase 32C (Homo sapiens) (Q86UX6 whole entry): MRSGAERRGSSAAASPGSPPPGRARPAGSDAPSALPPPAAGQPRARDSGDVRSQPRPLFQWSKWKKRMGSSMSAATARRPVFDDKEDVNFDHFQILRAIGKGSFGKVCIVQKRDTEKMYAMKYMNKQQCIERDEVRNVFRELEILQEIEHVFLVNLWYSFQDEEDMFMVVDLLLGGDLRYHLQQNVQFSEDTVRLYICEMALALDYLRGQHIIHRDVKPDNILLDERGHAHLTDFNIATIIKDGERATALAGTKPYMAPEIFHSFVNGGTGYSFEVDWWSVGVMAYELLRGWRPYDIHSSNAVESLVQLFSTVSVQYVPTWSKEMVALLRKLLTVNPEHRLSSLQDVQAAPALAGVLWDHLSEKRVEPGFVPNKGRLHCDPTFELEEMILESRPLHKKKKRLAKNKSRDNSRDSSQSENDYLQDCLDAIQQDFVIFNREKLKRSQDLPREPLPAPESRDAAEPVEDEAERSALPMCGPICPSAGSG
# Chain of Cyclin-dependent kinase 9 (Homo sapiens) (P50750 whole entry): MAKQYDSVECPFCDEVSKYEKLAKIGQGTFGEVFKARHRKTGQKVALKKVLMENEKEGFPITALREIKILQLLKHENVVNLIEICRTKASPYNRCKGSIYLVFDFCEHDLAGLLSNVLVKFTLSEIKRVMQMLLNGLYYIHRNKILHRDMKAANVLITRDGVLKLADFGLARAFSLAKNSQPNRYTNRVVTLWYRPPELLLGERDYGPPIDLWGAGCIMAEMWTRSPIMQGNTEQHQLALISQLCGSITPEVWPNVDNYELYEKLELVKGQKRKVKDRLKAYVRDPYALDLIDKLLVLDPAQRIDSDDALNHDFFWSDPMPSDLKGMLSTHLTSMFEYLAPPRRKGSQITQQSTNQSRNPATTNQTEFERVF
# Chain of Serine/threonine-protein kinase pim-1 (Homo sapiens) (P11309 whole entry, looked up): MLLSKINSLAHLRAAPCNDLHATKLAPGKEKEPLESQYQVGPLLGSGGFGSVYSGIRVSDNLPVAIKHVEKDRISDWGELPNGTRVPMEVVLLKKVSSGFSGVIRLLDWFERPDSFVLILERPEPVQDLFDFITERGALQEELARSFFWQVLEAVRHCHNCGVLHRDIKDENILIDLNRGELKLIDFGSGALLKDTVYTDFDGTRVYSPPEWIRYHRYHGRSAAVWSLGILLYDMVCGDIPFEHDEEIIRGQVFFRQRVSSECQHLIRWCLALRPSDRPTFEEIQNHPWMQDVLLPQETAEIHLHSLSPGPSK
compound,measurement,setting,value
O=C(N[C@@H](C1CC1)C(F)(F)F)c1cc(-c2cnn3cc(-c4ccc(F)cc4)cnc23)cs1,inhibition,[1],5%
CNC(=O)c1ccccc1Oc1nc(Nc2cc(OC)c(OC)c(OC)c2)ncc1Br,inhibition,[2],30%
same,fold change (FC),[3],0.31
same,fold change (FC),[4],0.07
same,fold change (FC),[5],0.04
same,fold change (FC),[6],0.04
same,fold change (FC),[7],0.14
CC(C)[C@H](NC(=O)c1cc(-c2cnn3cc(-c4ccc(OCCN5CCCCC5)cc4)cnc23)cs1)C(F)(F)F,fold change (FC),[8],0
same,fold change (FC),[9],0.16
same,fold change (FC),[10],0.83
same,inhibition,[11],11%

# Source: ChEMBL document CHEMBL5653631, “A Potent and Selective ULK1 Inhibitor Suppresses Autophagy and Sensitizes Cancer Cells to Nutrient Stress” (iScience, 2018)
